The subject of series [1] is Staphylococcus aureus. Kind of series: Antimicrobial activity against Staphylococcus aureus RN4220 after 24 hrs broth microdilution method. The series is classed as functional. An outline of the steps: (§1)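 MIC taken as the minimum concentration giving >98% growth inhibition of the named S. aureus strain (RN4220, ATCC 25923 or ATCC 29213). Values are single determinations or averages of n determinations. Vancomycin was run as control.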

In series [2] the target is Pyruvate kinase PKLR (Homo sapiens) (UniProt P30613). The series is described as follows: Inhibition of human pyruvate kinase L at 10 uM by LDH assay. In outline:
(§2)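 Selected compounds were tested against mammalian PK isoforms M1, M2, R and L at the highest concentration, 10 µM. Results are given as percent inhibition.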

Series [3] deals with Pyruvate kinase PKM (Homo sapiens) (UniProt P14618). The series is described as follows: Inhibition of human pyruvate kinase M2 at 10 uM by LDH assay. In outline:
as §2

Series [4] concerns the target Pyruvate kinase PKLR (Homo sapiens) (UniProt P30613). Kind of series: Inhibition of human pyruvate kinase R at 10 uM by LDH assay. An outline of the steps:
as §2

Series [5] relates to THP-1. The series is described as follows: Cytotoxicity against human THP1 cells assessed as cell death at 6.25 uM after 24 hrs by MTS assay. The class given is cell-based. Conditions: thp-1, 24 h. In outline:
(§3)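 THP-1 cells were exposed to test agent at 25 µM and 6.25 µM. Read-out was percentage of dead cells.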

The next series concerns the target T1, Pyruvate kinase (Staphylococcus aureus (strain MRSA252), UniProt Q6GG09).
T1 sequence (Q6GG09 whole entry): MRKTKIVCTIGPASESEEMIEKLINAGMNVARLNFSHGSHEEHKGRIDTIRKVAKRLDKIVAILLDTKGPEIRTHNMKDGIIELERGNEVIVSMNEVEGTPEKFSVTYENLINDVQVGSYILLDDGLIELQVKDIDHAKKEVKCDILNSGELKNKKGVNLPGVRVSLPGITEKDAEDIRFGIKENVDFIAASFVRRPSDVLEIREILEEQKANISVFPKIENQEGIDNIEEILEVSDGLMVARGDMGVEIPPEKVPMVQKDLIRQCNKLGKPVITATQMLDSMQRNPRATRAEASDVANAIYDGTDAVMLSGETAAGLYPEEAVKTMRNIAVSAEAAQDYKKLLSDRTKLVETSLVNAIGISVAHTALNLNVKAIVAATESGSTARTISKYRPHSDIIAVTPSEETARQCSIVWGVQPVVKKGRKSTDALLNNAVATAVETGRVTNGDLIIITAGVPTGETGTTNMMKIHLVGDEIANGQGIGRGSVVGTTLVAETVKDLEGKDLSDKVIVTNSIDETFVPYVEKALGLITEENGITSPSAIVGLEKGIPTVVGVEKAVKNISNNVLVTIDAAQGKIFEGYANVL
The series is described as follows: Inhibition of methicillin-resistant Staphylococcus aureus 252 pyruvate kinase by LDH assay. Also on record: species or system Staphylococcus aureus subsp. aureus MRSA252. In outline:
(§4)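 MRSA pyruvate kinase activity was measured by a previously described procedure. IC50 was calculated from triplicate 15-point titrations, or averaged over n such determinations. Where no IC50 was obtained, the value is % inhibition at the highest concentration tested.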

Series [6] deals with THP-1. Kind of series: Cytotoxicity against human THP1 cells assessed as cell death at 25 uM after 24 hrs by MTS assay. The series is classed as cell-based. Particulars: thp-1, 24 h. In outline: as §3
The target in series [7] is Pyruvate kinase PKM (Homo sapiens) (UniProt P14618). The series is described as follows: Inhibition of human pyruvate kinase M1 at 10 uM by LDH assay. In outline:
as §2

The target of series [8] is T2, Pyruvate kinase (Staphylococcus aureus (strain MRSA252)) (UniProt Q6GG09).
T2 sequence (whole entry): T1 sequence (Q6GG09 whole entry)
The series is described as follows: Inhibition of methicillin-resistant Staphylococcus aureus 252 pyruvate kinase at 10 uM by LDH assay. Particulars: Staphylococcus aureus subsp. aureus MRSA252. An outline of the steps:
as §4

The target of series [9] is T2, Pyruvate kinase (Staphylococcus aureus (strain MRSA252)). Kind of series: Inhibition of methicillin-resistant Staphylococcus aureus 252 pyruvate kinase at 0.5 uM by LDH assay. Conditions: Staphylococcus aureus subsp. aureus MRSA252. In outline: as §4
Series [10] relates to Staphylococcus aureus. The series is described as follows: Antimicrobial activity against Staphylococcus aureus ATCC 29213 after 24 hrs broth microdilution method. The series is classed as functional. In outline:
as §1

≈ marks a conversion by molar mass, not a printed value.

Pyruvate kinase PKM (Homo sapiens), sequence (P14618 2-531 limits assumed): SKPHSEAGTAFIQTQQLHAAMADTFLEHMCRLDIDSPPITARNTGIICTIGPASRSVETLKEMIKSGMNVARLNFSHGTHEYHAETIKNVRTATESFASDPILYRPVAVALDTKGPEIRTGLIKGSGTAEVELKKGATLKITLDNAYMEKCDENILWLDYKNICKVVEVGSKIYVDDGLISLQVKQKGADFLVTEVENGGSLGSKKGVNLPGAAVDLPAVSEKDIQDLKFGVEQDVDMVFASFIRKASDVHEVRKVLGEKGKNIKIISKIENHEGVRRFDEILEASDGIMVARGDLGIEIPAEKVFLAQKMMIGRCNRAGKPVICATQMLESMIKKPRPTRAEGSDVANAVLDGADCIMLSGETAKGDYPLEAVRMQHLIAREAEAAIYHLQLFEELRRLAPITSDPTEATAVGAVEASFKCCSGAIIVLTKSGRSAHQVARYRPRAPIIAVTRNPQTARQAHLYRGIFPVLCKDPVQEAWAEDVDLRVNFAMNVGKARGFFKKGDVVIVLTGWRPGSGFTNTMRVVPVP
Pyruvate kinase PKLR (Homo sapiens), sequence (P30613 whole entry, looked up, canonical isoform): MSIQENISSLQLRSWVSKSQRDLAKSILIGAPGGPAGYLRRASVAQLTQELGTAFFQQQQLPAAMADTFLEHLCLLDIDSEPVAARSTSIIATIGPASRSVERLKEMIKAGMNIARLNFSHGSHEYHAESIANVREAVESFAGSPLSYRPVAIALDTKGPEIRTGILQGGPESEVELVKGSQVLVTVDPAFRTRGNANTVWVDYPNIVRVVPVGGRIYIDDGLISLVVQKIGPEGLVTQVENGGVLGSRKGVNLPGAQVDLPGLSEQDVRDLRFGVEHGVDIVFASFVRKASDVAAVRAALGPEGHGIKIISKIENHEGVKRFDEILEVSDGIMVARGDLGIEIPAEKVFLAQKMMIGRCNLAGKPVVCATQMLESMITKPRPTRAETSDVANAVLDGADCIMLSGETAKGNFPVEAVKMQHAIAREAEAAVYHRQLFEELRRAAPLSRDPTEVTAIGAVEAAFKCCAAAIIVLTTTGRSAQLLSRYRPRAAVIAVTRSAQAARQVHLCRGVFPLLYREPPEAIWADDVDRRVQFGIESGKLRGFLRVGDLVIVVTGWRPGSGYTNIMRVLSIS

`O=C(NN=C(c1ccccc1)c1cc2ccccc2[nH]1)c1cc(Br)ccc1O`: the “MIC>98” value against Staphylococcus aureus [1] came out at 1.4 µg/mL (≈ 3.22 µM). Further, the inhibition worked out at 5.6% in series [2]; 4.8% in [3]; 13.4% in series [4]; 11.2% in series [7]; 97.6% in [8]. The Activity in the series with THP-1 [5] is listed as 43%; with THP-1 [6], 83%. Besides, the IC50 against Pyruvate kinase amounted to 445 nM.
Take `CC(=NNC(=O)c1ccc(Br)cc1O)c1cc2ccccc2n1C` (mixture of isomers): the “MIC>98” value in the series with Staphylococcus aureus [1] stood at 4.8 µg/mL. Besides, the inhibition in [9] came to 61%.
As for `CC(=NNC(=O)c1cc(Br)ccc1O)c1nc2ccccc2o1` (mixture of isomers), in series [9], the inhibition was 26%. Moreover, in the series on Staphylococcus aureus [10], the “MIC>98” value was greater than 150 µg/mL.
Consider `C/C(=N\NC(=O)c1cc(Br)ccc1O)c1cc2cccc(F)c2[nH]1`, for which, in the series on Staphylococcus aureus [1], the “MIC>98” value is greater than 156 µg/mL. Moreover, in [9], the inhibition turned out to be 39%.

These data come from ChEMBL document CHEMBL2202977, “Optimization and structure-activity relationships of a series of potent inhibitors of methicillin-resistant Staphylococcus aureus (MRSA) pyruvate kinase as novel antimicrobial agents” (Bioorg Med Chem, 2012).
